NR2E3 ag-1 = NR2E3 (human) agonism. inhibition of corepressor binding, % at 4.78 µM. GST-NR2E3/biotin-RetCOR TR-FRET, 1536-well. actives 0.12% (n = 320,000);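 active = percent inhibition above the cutoff of mean plus 3 SD of all tested compounds, set per screening campaign, cut at about 20% in these data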;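 note: 0% = DMSO wells and 100% = biotin wells as full block of FRET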
Target sequence (Q9Y5X4 whole entry, looked up): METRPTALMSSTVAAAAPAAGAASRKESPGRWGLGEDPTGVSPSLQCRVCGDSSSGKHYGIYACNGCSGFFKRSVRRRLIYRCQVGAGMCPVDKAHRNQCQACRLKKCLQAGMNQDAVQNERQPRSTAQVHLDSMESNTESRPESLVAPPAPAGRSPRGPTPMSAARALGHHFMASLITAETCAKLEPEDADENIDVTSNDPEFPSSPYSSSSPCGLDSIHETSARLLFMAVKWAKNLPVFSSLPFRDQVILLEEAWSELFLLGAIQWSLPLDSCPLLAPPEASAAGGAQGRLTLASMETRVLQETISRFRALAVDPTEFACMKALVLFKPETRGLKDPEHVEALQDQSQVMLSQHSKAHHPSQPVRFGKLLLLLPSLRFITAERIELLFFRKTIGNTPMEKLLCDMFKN
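system = GST-tagged NR2E3 plus biotinylated RetCOR corepressor | input = 1.35 nM GST-NR2E3 | also added = 7 nM biotin-RetCOR | schedule = 5 h incubation at 4 °C | measured by = TR-FRET with europium anti-GST and streptavidin-D2, 340 nm excitation | read-out = percent loss of FRET ratio relative to control wells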
NR2E3 ag-2 = human photoreceptor-specific nuclear receptor agonism; Q9Y5X4; CHO-S Gal4-NCOR/VP16-NR2E3 two-hybrid, luciferase; inhibition of corepressor binding, % at 3.98 µM; actives 0.35% (n = 360,000);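 active = inhibition above the mean of all tested compounds plus 3 SD, cut at about 70% in these data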;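 note: 0% = DMSO with NR2E3 transfected cells and 100% = cells lacking NR2E3 construct; higher means lower luciferase signal from less NR2E3 corepressor binding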
SKN-1 block = blocks SKN-1 activity in C. elegans; C. elegans VP596 Pgst-4::GFP/RFP ratio, acrylamide-induced, 24 h; inhibition, % at 21.8 µM; actives 0.49% (n = 360,000); AID 624304;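 active = interference check ratio from 0.5 to 1.5 plus GFP to RFP signal ratio inhibition reaching or exceeding a fixed threshold, cut at about 30% in these data, passing the limit was not always enough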
MT1-MMP act inh = inhibitors of human MT1-MMP activation | P50281 | HT1080 RFP-PRO-GFP cells, GFP/RFP ratio fluorescence, overnight; percent of plate control window, DMSO zero | actives 0.061% (n = 360,000) | GFP/RFP ratio change, % at 20 µM;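 active = GFP/RFP ratio change of at least 30% with cell ATP level not reduced by more than half and red fluorescence within 50% of control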
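Test system: HT1080 RFP-PRO-GFP cells; Benchmarks: DMSO and RFP-L50D-GFP cell wells; Timing: cells overnight before dosing, compound overnight, 37 °C, 5% CO2; Compound: one 20 µM compound dose with 1% DMSO; Read-out: GFP/RFP fluorescence ratio.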
Rev-erbA mod = modulators of human Rev-erb alpha DNA binding; Rev-erbα–FITC-DNA binding, fluorescence polarization, 90 min; activity, % at 10 µM; P20393; actives 0.79% (n = 370,000); AID 1259318;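 active = activity above about 14%, limit read from the data; passing the limit was not always enough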;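 note: 0% = DMSO wells with 35 nM protein and 100% = DMSO wells with 750 nM protein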
PG9 Ab binder = small molecules binding HIV-1 gp120 antibody PG9; TR-FRET gp120-PG9 antibody binding; inhibition, % at 6.7 µM; actives 0.43% (n = 360,000); in the data active = inhibition above about 8.5%
Rev-erbA confirm = confirmation of modulators of human Rev-erb alpha DNA binding; activation, % at 25 µM; actives 61% (n = 3,000); Rev-erb alpha FITC-DNA binding, fluorescence polarization, 90 min; AID 1259319; shares compounds with Rev-erbA mod;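 active = activation at or above a set limit, or at least 3 SD above the negative control mean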;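 note: 0% = 35 nM protein with DMSO and 100% = 750 nM protein high control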
RORg counter = affects RORgamma DNA binding in a Rev-erb alpha counter-screen | shares compounds with Rev-erbA mod | purified RORgamma protein-FITC-DNA binding, fluorescence polarization | IC50, µM | actives 8% (n = 910);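 active = Compounds whose fitted half-maximal concentration for disrupting protein-DNA binding is below 10 micromolar; the record names Rev-erb in its text, so the target is in doubt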
Active calls of the source: *; i = inactive; · = not tested or not shown. Sampled rows, rich in hits. Any-hit rate of the full collection: about 1.9%.

SMILES	NR2E3 ag-1	NR2E3 ag-2	SKN-1 block	MT1-MMP act inh	Rev-erbA mod	PG9 Ab binder	Rev-erbA confirm	others
CCCC(=O)Nc1c2c(nc3ccccc13)N(c1ccccc1)CC2	-1	-16	2	1	·	·	·
COc1ccc(CCC(=O)N2c3ccccc3N=C(c3ccc(C(F)(F)F)cc3)C2C(=O)NC(C)C)cc1 (stereo unspecified)	·	·	12	-3	3	0	·
CC[C@@H](CO)NCCN[C@@H](CC)CO	·	·	·	·	-2	·	·
CCOc1cccc2sc(=NC(=O)c3ccc(S(=O)(=O)N4CCOCC4)cc3)n(C)c12	2	4	-9	-1	30*	-2	-4
O=S(Cc1cc(Sc2ccccc2)nc(-c2ccccc2)n1)c1ccccc1 (stereo unspecified)	6	-49	-17	-11	25*	-2	16
CCn1nc(NC(=O)CC(C)C)c2cc3cccc(C)c3nc21	-5	6	-1	0	24*	1	-2
COCCN(Cc1ccc(C)cc1)C(=O)[C@H]1O[C@@H](n2cnc(C(N)=O)n2)[C@H](O)[C@@H]1O	·	·	·	·	2	-3	·
COc1ccc([C@@H]2CC(=O)[C@@H]3CN(S(=O)(=O)c4ccc(Cl)cc4)[C@H](c4ccc(C)cc4)C[C@@H]3N2S(=O)(=O)c2ccccc2)cc1	·	3	2	-1	-1	-1	·
C=C(C)Cc1c(C)c(C#N)c2nc3ccccc3n2c1N1CCCCC1	2	-17	6	-18	25*	-1	4
C=CCn1c(O)c(N=Nc2ccccc2[N+](=O)[O-])c2ccccc21	·	-20	13	5	4	-2	·
O=C1COc2ccc(C(=O)CSc3nc4ccccc4c(=O)n3-c3ccc(Cl)c(Cl)c3)cc2N1	2	1	3	-1	26*	0	7
COC(=O)[C@@]12CCCCN1[C@H](c1ccc(-c3cc(C(C)=O)cs3)c(OC)c1)[C@H]1C(=O)N(C)C(=O)[C@H]12	-1	-12	2	-4	41*	-3	34*
Cc1c(C(=O)Nc2cccc(S(=O)(=O)N3CCOCC3)c2)oc2ccc(Br)cc12	·	-9	5	-1	16*	1	-2
O=C(O)CN1C(=O)/C(=C/C=C/c2ccccc2)SC1=S	3	-20	4	-9	1	-3	·
Cc1ccc2cc(-c3noc(C4CCCO4)n3)c(=O)[nH]c2c1 (stereo unspecified)	-1	7	-8	2	-6	2	·
CCCCCCOC(=O)C1=C(C)NC(=O)NC1c1ccc2c(c1)OCO2 (stereo unspecified)	2	-16	13	-1	17*	-4	14
CCOC(=O)C1CSCCS(=O)(=O)N1Cc1ccc(C)cc1 (stereo unspecified)	·	·	·	·	-8	0	·
O=C(Cn1c(=S)[nH]c2ccccc2c1=O)N1CCN(c2ccccc2)CC1	4	4	11	3	40*	0	24*
O=C1CSC(=S)N1N=Cc1c(F)cccc1Cl	·	-25	-2	0	3	0	·
CCOC(=O)c1c(Nc2ccc(OC)cc2)n[nH]c1C	·	·	·	·	-4	-1	·
C=CCNC(=O)c1ccc(-c2nc(-c3ccc(Cl)cc3Cl)cs2)cc1	2	-75	-15	2	31*	0	44*	RORg counter=>40
O=C1c2ccc(-c3ccc(F)cc3OCc3ccccc3)cc2S(=O)(=O)c2cccc(C(=O)N3CCN(c4ncc(Br)cn4)CC3)c21	·	24	-1	-5	75*	0	66*
CCOC(=O)[C@@H](NC(=O)/C=C/[C@H]1O[C@@H](n2cc(C)c(=O)[nH]c2=O)C[C@@H]1O)C(C)C	·	-4	6	1	-1	-1	·
COCCN1C(=O)C2=C(C1=O)C1N(C)c3ccccc3[C@@]13C[C@@H](CO)N(S(=O)(=O)c1ccc(OC)cc1)C3=N2 (stereo partly specified)	·	·	·	·	-4	·	·
COc1ccc(-c2cc(-c3cccs3)c(C#N)c(SCC(=O)NCc3ccccc3)n2)cc1	1	-19	6	4	52*	1	26*
SMILES	NR2E3 ag-1	NR2E3 ag-2	SKN-1 block	MT1-MMP act inh	Rev-erbA mod	PG9 Ab binder	Rev-erbA confirm	others
CCOc1ccc(NC(=O)c2ccc(NC(=O)c3cn4c5c(c(N6CCN(C)CC6)c(F)cc5c3=O)OCC4C)cc2)cc1 (stereo unspecified)	3	-8	-4	3	70*	-1	41*
O=C(CCCn1c(=S)[nH]c2cc3c(cc2c1=O)OCO3)NCc1ccco1	-2	-19	-8	1	-1	0	·
Cc1ccc2nsnc2c1NC(=O)c1sc2ccccc2c1Cl	5	-14	-1	3	31*	5	32*	RORg counter=>40
N#C/C(=C\c1ccc(O)c([N+](=O)[O-])c1)c1nc2ccccc2s1	·	13	-10	2	18	0	·
Cc1ccc(C)c(NC(=O)CN(C)C(=O)c2ccc(-c3cccc(C(F)(F)F)c3)o2)c1	-1	4	6	-2	22*	6	23*
Cc1ccc(-n2nc3c(N4CCC(C(=O)NCc5ccccc5C)CC4)nnc(C)c3c2C)cc1	-44	33	-1	1	·	·	·
CCN1C(=O)C(=CC=CN(C)c2ccccc2)SC1=S	·	-96	25	-120	42*	-2	46*	RORg counter=>40
OC(COc1cccc2ccccc12)CN1CCN(c2cccc(Cl)c2)CC1 (stereo unspecified)	0	0	1	1	0	0	·
COc1ccc(-c2csc3ncnc(N4CCN(S(=O)(=O)c5cccc(C(F)(F)F)c5)CC4)c23)cc1	-3	-6	11	0	2	-1	·
COc1ccc(CCNC(=O)c2c([S-])n(-c3ccc(C)cc3)c3cccc[n+]23)cc1	-2	-20	-2	-4	0	0	·
Cc1ccccc1Cn1cc(CN2[C@H](Cc3ccccc3)COc3cc(Br)ccc3S2(=O)=O)nn1	·	·	·	·	-5	·	·
Cc1ccc2nsnc2c1S(=O)(=O)N(Cc1ccco1)Cc1cc2cccc(C)c2[nH]c1=O	-1	-26	14	-7	26*	·	14
COC(=O)c1cc(NC(=O)c2ccccc2)c(=O)oc1/C=C/Nc1ccc(Oc2ccccc2)cc1	·	11	52	-94	33*	0	6
CCOC(=O)Cc1ccc(Nc2nc(NCc3cccs3)nc3ccsc23)cc1	·	14	7	4	2	2	·
O=C(CNc1cccc(S(=O)(=O)N2CCCCC2)c1)Nc1ccc(C(F)(F)F)cc1	·	38	10	-1	7	-1	·
O=C(OCc1cn(Cc2ccc(C(F)(F)F)cc2)nn1)N1CCOCC1	·	·	·	·	-1	·	·
N#C/C(=C\c1ccc(N2CCOCC2)o1)C(=O)NCC1CCCO1 (stereo unspecified)	-5	-23	2	-55	21*	-17	13

Screens as filed in PubChem BioAssay.
